“And” between values parts separate entries of the source, which are not always exact repeats. Equal values may be shown once. Read-outs that look alike come from different tables or passages of the source.

Series [1] deals with human liver microsomes from six individual liver donors. It counts as in vitro ADME. To be noted: for inhibition of M3 formation in donor HL-109: HL-109: low CYP2C19 activity, high CYP3A activity, no CYP3A5 expression. A digest of the protocol: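 HLMs from six donors (2 CYP3A5 expressors, 4 non-expressors), 1 mg/mL, were preincubated 10 min with 0.5 μM CYP3cide plus 1 mM NADPH, with a methanol vehicle control. They were diluted 40-fold to 0.025 mg/mL in buffer with 1 mM NADPH, then 2 μM THC was added. Reactions ran 2 min before quench and LC-MS/MS. % activity remaining was normalised to vehicle, in duplicate.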

Series [2] concerns the target T1, human FABP1 (Homo sapiens, UniProt P07148).
T1 sequence (P07148 1-127): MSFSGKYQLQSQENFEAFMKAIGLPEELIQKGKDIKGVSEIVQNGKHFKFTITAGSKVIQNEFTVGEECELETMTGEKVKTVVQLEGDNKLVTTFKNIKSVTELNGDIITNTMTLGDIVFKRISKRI
As to the kind of experiment: DAUDA displacement assay of cannabinoid binding to FABP1. A digest of the protocol:
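Purified human FABP1, protein quantified by BCA and held on ice in gel filtration buffer with 0.5 mM DTT, titrated with test cannabinoid displacing DAUDA. Fluorescence spectra scanned at 600 nm/min, PMT 800 V. Bound-DAUDA signal extracted by singular value decomposition. Kd from ternary binding model fit; EC50 from three-parameter dose-response fit. Mean ± SD, three days, ≥2 protein batches.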

In series [3] the test system is recombinant CYP3A4. As to the kind of experiment: THC incubations with recombinant CYP3A4 in the presence and absence of FABP1. It counts as in vitro ADME, human. A digest of the protocol:
(§1)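 Recombinant CYP3A4 (Supersomes) at 0.625 nM (0.004 mg/mL microsomal protein), with seven nominal THC concentrations of 0.156–3.75 μM, ±20 μM FABP1 added before 5 min preincubation at 37 °C. Started with 1 mM NADPH, 1 min, with a no-NADPH control, then LC-MS/MS. M4 data were fitted to an allosteric sigmoidal model (K0.5, h); other metabolites used Michaelis-Menten fits, against free THC; matched pairs.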

Series [4] has as its system CYP3A4. The series is described as above. It is filed as in vitro ADME, human. As to conditions: human. A digest of the protocol: as §1
The test system of series [5] is human liver microsomes from three individual donors. As to the kind of experiment: Impact of FABP1 on THC metabolism in HLMs from individual donors. It counts as in vitro ADME. As to conditions: HLM incubations.
Series [6] can be described thus: THC unbound fraction in incubations with recombinant CYPs. It counts as in vitro ADME. As to conditions: human, recombinant CYP3A4 microsomes (Supersomes), pH 7.4. In a few lines: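 Magnetic silica beads (50 μL), washed three times, were pre-equilibrated 30 min on ice with recombinant CYP at incubation protein concentration in 0.2 mL buffer. THC was added at each nominal kinetic concentration and incubated 30 min at 37 °C with shaking, then cooled 5 min at room temperature. Total and supernatant THC were measured by LC-MS/MS; fu = Cfree/Ctotal.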

The target of series [7] is T1, human FABP1. To be noted: read-out: Kd previously reported; cited from earlier work.
For series [8], the system named is HLMs and recombinant CYP2C9. To be noted: cited from earlier work; for Km: in HLM.
The nature of series [9]: Kinetics of THC metabolite formation in pooled human liver microsomes. As to conditions: human, pooled human liver microsomes, pooled HLMs 0.1 mg/mL. It is filed as in vitro ADME. In a few lines: (§2)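 Pooled HLMs at 0.1 mg/mL with nominal THC 0.05–5 μM in 100 mM potassium phosphate pH 7.4. After 5 min preincubation at 37 °C, 1 mM NADPH was added and reactions ran 2 min, within time linearity. Quench was acetonitrile/1% formic acid with 11-OH-THC-d3, then LC-MS/MS. Michaelis-Menten fits used bead-measured free THC; linear fits gave CLint,u where saturation was absent. Three days, duplicates.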

Series [10] concerns pooled human liver microsomes. The series is described as above. To be noted: pooled HLMs 0.1 mg/mL; mean ± SD, 3 days. It counts as in vitro ADME. A digest of the protocol: as §2
Series [11] concerns recombinant CYPs. As to the kind of experiment: THC metabolite formation by a panel of recombinant CYPs. It counts as in vitro ADME, human. To be noted: 10 μM THC. A digest of the protocol:
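Individual recombinant CYPs (10 pmol/mL) across a twelve-enzyme panel were preincubated 5 min at 37 °C with 10 μM THC in 100 mM potassium phosphate pH 7.4. Reactions were started with 1 mM NADPH and ran 15 min, then were quenched with acetonitrile/1% formic acid containing 11-OH-THC-d3 and analysed by LC-MS/MS. Relative formation was the metabolite/internal-standard peak-area ratio; peaks below S/N 5 were not quantified.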

The conditions of series [12]: cited from earlier work.
Series [13] can be described thus: THC unbound fraction in human liver microsome incubations. It counts as in vitro ADME. As to conditions: pooled liver microsomes, pH 7.4. In a few lines: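 Magnetic silica beads (200 μL), washed three times, were pre-equilibrated 30 min on ice with HLM protein at incubation concentration in 0.5 mL buffer. THC was added at each nominal kinetic concentration and incubated 30 min at 37 °C with shaking, then cooled 5 min. Total and supernatant samples were quenched and measured by LC-MS/MS; fu = Cfree/Ctotal.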

For series [14] the following is noted: cited from earlier work. This is another data set of the same source.
In series [15] the test system is recombinant CYP2C9. In words: THC incubations with recombinant CYP2C9 in the presence and absence of FABP1. It counts as in vitro ADME, human. As to conditions: recombinant CYP2C9, absence of FABP1. A digest of the protocol:
(§3)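 Recombinant CYP2C9 (Supersomes) at 1 nM (0.0016 mg/mL microsomal protein), with seven nominal THC concentrations of 10–640 nM in pH 7.4 phosphate buffer, ±20 μM FABP1 added before 5 min preincubation at 37 °C. Started with 1 mM NADPH, 1 min, with a no-NADPH control. Quench was acetonitrile/formic acid with 11-OH-THC-d3, then LC-MS/MS. Km,u and kcat came from Michaelis-Menten fits against free THC; matched pairs, separate days.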

Series [16] concerns CYP2C9. The series is described as above. As to conditions: human. It is filed as in vitro ADME, human. In a few lines: as §3
Series [17] concerns CYP2C19. As to the kind of experiment: THC incubations with recombinant CYP2C19 in the presence and absence of FABP1. To be noted: human. It is filed as in vitro ADME, human. In a few lines:
(§4)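 Recombinant CYP2C19 (Supersomes) at 1 nM (0.013 mg/mL microsomal protein), with nominal THC 0.02–1.0 μM, ±20 μM FABP1 added before 5 min preincubation at 37 °C. Started with 1 mM NADPH, 2 min, with a no-NADPH control, then quench and LC-MS/MS. Matched ±FABP1 pairs. Michaelis-Menten fits against free THC from bead measurements, with a mass-balance calculation when FABP1 was present. Replicates on separate days.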

Series [18] has as its system recombinant CYP2C19. Described as above. It counts as in vitro ADME, human. In a few lines:
as §4

The mark [19] stands for this setting: recombinant CYP3A4, absence of FABP1, allosteric sigmoidal model.
Where [20] appears, read: THC depletion, 500 nM nominal, 0.2% BSA.

Turning to `CCC1(c2ccccc2)NC(=O)N(Cc2ccccc2)C1=O` (single isomer, unassigned; (+)) [Benzylnirvanol, (+)-N-3-benzylnirvanol], the “inhibition of M3 formation in donor HL-109” value in [1] is recorded as “no impact”.

In [2], `CCCCC/C=C\C/C=C\C/C=C\C/C=C\CCCC(=O)OC(CO)CO` [2AG, 2-arachidonoylglycerol] returned an EC50 of 180 ± 20 nM and a Kd of 60 ± 40 nM.

As for `CCCCC/C=C\C/C=C\C/C=C\C/C=C\CCCC(=O)NCCO` [AEA, anandamide], the EC50 in [2] was 310 ± 140 nM.

Take `C=C(C)[C@@H]1CCC(C)=C[C@H]1c1c(O)cc(CCCCC)cc1O` [CBD, cannabidiol]: in series [2], it took 920 ± 70 nM to reach a half-maximal effect (EC50).

For `Cc1ccc(-c2c(-c3nn(C)c4ncnc(N5CC[C@H](N6CCCCC6)C5)c34)cnn2C)cc1` [CYP3cide], in series [1] (CYP3cide 0.5 μM), the “inhibition of M4 formation in donors without CYP3A5 expression” value was approximately 100%. Moreover, the “inhibition of M3 formation in donor HL-109” value in [1] was approximately 100%.

Turning to `CCCCCc1cc(O)c2c(c1)OC(C)(C)[C@@H]1CCC(C)=C[C@@H]21` [THC, Δ9-tetrahydrocannabinol], the “M3 formation by recombinant CYP3A4 in the presence of FABP1” value in series [3] (20 μM FABP1) is recorded as “completely abolished”. For the same compound, the “K0.5,u −FABP1, M4 formation” value in [3] (setting [19]) worked out at 43 ± 25 nM. Also, the “hill slope (h), M4 formation” value in series [3] (setting [19]) came out at 1.4 ± 0.5. The Michaelis-Menten constant (Km) at 1 min in series [4] (recombinant CYP3A4 (Supersomes) with 20 μM FABP1, Km,u + FABP1, M2 formation, recombinant CYP3A4, 20 μM FABP1) was more than 20 nM; in [4] (recombinant CYP3A4 (Supersomes) with 20 μM FABP1, Km,u + FABP1, M4 formation, recombinant CYP3A4, 20 μM FABP1), more than 20 nM; in series [4] (recombinant CYP3A4 (Supersomes), Km,u of the other three major metabolites, formed mainly by recombinant CYP3A4/5), more than 10 nM; in series [4] (recombinant CYP3A4 (Supersomes), Km,u −FABP1, M2 formation, recombinant CYP3A4, absence of FABP1) it was 29 ± 19 nM; in series [4] (recombinant CYP3A4 (Supersomes), Km,u −FABP1, M3 formation, recombinant CYP3A4, absence of FABP1), 18 ± 13 nM; in series [16] (recombinant CYP2C9 (Supersomes) with 20 μM FABP1, Km,u + FABP1, 11-OH-THC formation, recombinant CYP2C9, 20 μM FABP1), more than 20 nM. Moreover, the Km at 1 min in series [16] (recombinant CYP2C9 (Supersomes), Km,u −FABP1, 11-OH-THC formation, recombinant CYP2C9, absence of FABP1) worked out at 0.8 nM. The “decrease in free concentrations of THC by FABP1 binding” value in [5] (2 μM THC, 20 μM FABP1 vs absence) was 86%. In series [5] (2 μM nominal THC), the “free THC in the absence of FABP1” value was found to be 14 nM. Further, the “free THC in the presence of FABP1” value in [5] (2 μM nominal THC, 20 μM FABP1) is 2 nM. The figures for the unbound share (fraction unbound) at 30 min in series [6] and in series [13] were 0.15 ± 0.02 and 0.015 ± 0.001, respectively. The Kd in series [7] was 2900 nM. Besides, the “THC metabolic clearance in pooled HLMs assigned to CYP2C9” value in series [8] (setting [20]) is 91% and > 90%. Besides, the “THC metabolic clearance in pooled HLMs assigned to CYP2D6” value in [8] (setting [20]) was 9%. The Michaelis-Menten constant (Km) in [8] (read-out: unbound Km (Km,u) for 11-OH-formation) is 8 nM; in series [8] (read-out: unbound Km (Km,u) for THC depletion) it was 7 nM; in [15] (read-out: Km,u −FABP1, 11-OH-THC formation) it was 0.77 ± 0.16 nM. Further, the Michaelis constant (Km) at 2 min is more than 45 nM in [9] (Km,unbound of M2 formation, free THC concentrations); more than 45 nM in [9] (Km,unbound of M3 formation, free THC concentrations); more than 45 nM in [9] (Km,unbound of M4 formation, no saturation, linear); 5.2 ± 0.64 nM in series [17] (recombinant CYP2C19 (Supersomes) with 20 μM FABP1, Km,u + FABP1, 11-OH-THC formation, recombinant CYP2C19, 20 μM FABP1); 4.7 ± 0.72 nM in series [17] (recombinant CYP2C19 (Supersomes) with 20 μM FABP1, Km,u + FABP1, M3 formation, recombinant CYP2C19, 20 μM FABP1); 2.2 nM in series [17] (recombinant CYP2C19 (Supersomes), Km,u −FABP1, 11-OH-THC formation, recombinant CYP2C19, absence of FABP1). Further, in [17] (recombinant CYP2C19 (Supersomes), Km,u −FABP1, M3 formation, recombinant CYP2C19, absence of FABP1), the Km at 2 min is 2.2 nM. In addition, the “Vmax of 11-OH-THC formation” value in series [10] came out at 521 ± 53 pmol/min/mg HLM. Besides, the “velocity of 11-OH-THC formation by CYP2C9 and CYP2C19 relative to CYP2D6” value in series [11] was ~ 3 fold. Further, in [11], the “velocity of 11-OH-THC formation by CYP2C9 and CYP2C19 relative to other CYPs” value is given as more than 10 fold. The “dose recovered in urine and feces” value in [12] (after iv administration) is given as “less than 1%”. For the same compound, in series [12] (after oral dosing), the “THC exposure (AUC) in CYP2C9*3/*3 carriers compared to CYP2C9*1/*1 carriers” value is given as 3 fold. Moreover, in [12], the hepatic extraction ratio entry is “around 0.8”. Moreover, the “increase of AUC of THC when co-administered with ketoconazole” value in series [12] was ~ 80%. Besides, the “contribution of CYP2C9 to THC clearance (fraction metabolized)” value in [12] (estimated from AUC in CYP2C9 genotypes) is on record as “about 70%”. Besides, the “THC exposure on co-administration of rifampicin” value in series [12] (oral dosing of THC) is recorded as “decreases THC exposure”. In addition, in series [14], the “blood to plasma ratio” value is 0.67. In addition, in series [14] (plasma), the “plasma protein binding fu” value is on record as 0.01. Moreover, the “kcat −FABP1, 11-OH-THC formation” value in [15] was 0.2 s⁻¹ and 0.2 ± 0.0145 s⁻¹; in series [18] (recombinant CYP2C19, absence of FABP1) it was 0.233 s⁻¹ and 0.233 ± 0.0113 s⁻¹. Besides, the “kcat + FABP1, 11-OH-THC formation” value in series [18] (recombinant CYP2C19, 20 μM FABP1) was 0.133 ± 0.0333 s⁻¹. Moreover, the 50% effective concentration (EC50) in series [2] was 220 ± 130 nM.

The values are drawn from PMC11410521 (Biochemical pharmacology, 2024).
